Data from paper PMC7873610 (European Journal of Medicinal Chemistry, 2021).
Where two headings read alike, the source gives them in different places.

Key:
[1] = biological target: β5 catalytic subunit (chymotrypsin-like activity) (Homo sapiens, UniProt P20618+P28074); experiment: Proteasome-Glo cell-based chymotrypsin-like; conditions: CT-L; for fold increase in inhibitory activity than compounds with unsubstituted phenyl: vs 30, 29 and BSc2189
[2] = system: HeLa; experiment: MTS cytotoxicity assay, HeLa; format: cell-based; conditions: Homo sapiens, 72 h, read-out: Cytotoxicity IC50 ± SEM, Hela, MTS, 72 h
Procedure, shortened: (§1)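 HeLa, MGC-803 and SW480 cells were maintained in DMEM with 10% FBS at 37 °C and 5% CO2. Each line was plated at 5∗10^3 cells/well in 100 μL and treated with test compound for 72 h. MTS solution was added and incubated 3 more h at 37 °C, then absorbance was measured at 490 nm. Assays were run in triplicate with triplicate wells; IC50 was obtained by curve fitting.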

[3] = system: THP-1; experiment: MTS cytotoxicity assay, THP-1; format: cell-based; conditions: Homo sapiens, THP-1, 72 h, read-out: Cytotoxicity IC50 ± SEM, THP-1
Procedure, shortened: (§2)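 RPMI8226, THP-1 and Ramos cells were grown in RPMI 1640 with 10% FBS at 37 °C and 5% CO2. Cells were seeded in 100 μL at 1∗104/well (RPMI8226) or 5∗104/well (THP-1, Ramos) and exposed to test compound for 72 h. MTS was then added for 3 h at 37 °C, and OD was read at 490 nm. Triplicate experiments, triplicate wells each; IC50 from curve fitting.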

[4] = system: RPMI8226; experiment: MTS cytotoxicity assay, RPMI8226; format: cell-based; conditions: Homo sapiens, RPMI-8226, 72 h, read-out: Cytotoxicity IC50 ± SEM, RPMI8226
Procedure, shortened: as §2

[5] = system: SW480; experiment: MTS cytotoxicity assay, SW480; format: cell-based; conditions: Homo sapiens, SW480, 72 h, read-out: Cytotoxicity IC50 ± SEM, SW480
Procedure, shortened: as §1

[6] = system: MGC-803; experiment: MTS cytotoxicity assay, MGC-803; format: cell-based; conditions: Homo sapiens, MGC-803, 72 h, read-out: Cytotoxicity IC50 ± SEM, MGC-803
Procedure, shortened: as §1

[7] = system: Ramos (RA 1); experiment: MTS cytotoxicity assay, Ramos; format: cell-based; conditions: Homo sapiens, 72 h, read-out: Cytotoxicity IC50 ± SEM, Ramos (RA 1)
Procedure, shortened: as §2

[8] = system: HeLa; conditions: read-out: IC50 in HeLa cells, previously published value; cited from earlier work
[9] = system: chymotrypsin-like subunit; conditions: cited from earlier work

## CC(C)C[C@H](NC(=O)OCc1ccccc1)C(=O)N[C@@H](CC(C)C)C(=O)N[C@@H](CC(C)C)C(=O)C(=O)Nc1ccccc1-c1ccccc1 [Compound 41, ((S)-1-(((S)-1-(((S)-1-([1,1′-biphenyl]-2-ylamino)-5-methyl-1,2-dioxohexan-3-yl)amino)-4-methyl-1-oxopentan-2-yl)amino)-4-methyl-1-oxopentan-2-yl)carbamic acid benzyl ester]
[1]; phenyl in ortho position of head group phenyl
  fold reduced inhibitory activity: up to 150 fold

## COc1ccc(C[C@H](NC(=O)[C@H](C)NC(=O)CN2CCOCC2)C(=O)N[C@@H](Cc2ccccc2)C(=O)[C@@]2(C)CO2)cc1 [ONX-0914, reference compound]
[2]
  IC50: 590 nM
[3]
  IC50: 202 nM

## CC(=O)c1cccc(NC(=O)C(=O)[C@H](CC(C)C)NC(=O)[C@H](Cc2c[nH]c3ccccc23)NC(=O)[C@H](CC(C)C)NC(=O)OCc2ccccc2)c1 [Compound 35, ((S)-1-(((S)-1-(((S)-1-((3-acetylphenyl)amino)-5-methyl-1,2-dioxohexan-3-yl)amino)-3-(1H-indol-3-yl)-1-oxopropan-2-yl)amino)-4-methyl-1-oxopentan-2-yl)carbamic acid benzyl ester]
[1]
  fold increase in inhibitory activity than compounds with unsubstituted phenyl: 1.5–4 fold

## CC(C)C[C@H](NC(=O)OCc1ccccc1)C(=O)N[C@@H](Cc1c[nH]c2ccccc12)C(=O)N[C@@H](CC(C)C)C(=O)C(=O)Nc1cccc2ccccc12 [Compound 37, ((S)-1-(((S)-3-(1H-indol-3-yl)-1-(((S)-5-methyl-1-(naphthalen-1-ylamino)-1,2-dioxohexan-3-yl)amino)-1-oxopropan-2-yl)amino)-4-methyl-1-oxopentan-2-yl) carbamic acid benzyl ester]
[1]; 1-naphthyl vs unsubstituted phenyl head group
  fold decrease in inhibitory potency over 29: 2 fold

## CC(=O)c1cccc(NC(=O)C(=O)[C@H](CC(C)C)NC(=O)[C@H](CC(C)C)NC(=O)[C@H](CC(C)C)NC(=O)OCc2ccccc2)c1 [Compound 38, ((S)-1-(((S)-1-(((S)-1-((3-acetylphenyl)amino)-5-methyl-1,2-dioxohexan-3-yl)amino)-4-methyl-1-oxopentan-2-yl)amino)-4-methyl-1-oxopentan-2-yl) carbamic acid benzyl ester]
[1]
  fold increase in inhibitory activity than compounds with unsubstituted phenyl: 1.5–4 fold

## CC(=O)c1ccc(-c2ccc(C(=O)N[C@@H](CC(C)C)C(=O)N[C@@H](CC(C)C)C(=O)N[C@@H](CC(C)C)C(=O)C(=O)Nc3cccc(C(C)=O)c3)o2)cc1 [Compound 46, 5-(4-acetylphenyl)-N-((S)-1-(((S)-1-(((S)-1-((3-acetylphenyl)amino)-5-methyl-1,2-dioxohexan-3-yl)amino)-4-methyl-1-oxopentan-2-yl)amino)-4-methyl-1-oxopentan-2-yl)furan-2-carboxamide]
[4]
  IC50: 38.1 ± 1.19 nM
[5]
  IC50: 79.3 ± 1.87 nM
[6]
  IC50: 79 ± 12.6 nM
[2]
  IC50: 260 ± 4.34 nM
[7]
  IC50: 26.13 ± 0.18 nM
[3]
  IC50: 94.4 ± 1.45 nM

## CC(=O)c1cccc(NC(=O)C(=O)[C@H](CC(C)C)NC(=O)[C@H](Cc2ccccc2)NC(=O)[C@H](CC(C)C)NC(=O)OCc2ccccc2)c1 [Compound 34, ((S)-1-(((S)-1-(((S)-1-((3-acetylphenyl)amino)-5-methyl-1,2-dioxohexan-3-yl)amino)-1-oxo-3-phenylpropan-2-yl)amino)-4-methyl-1-oxopentan-2-yl)carbamic acid benzyl ester]
[1]
  fold increase in inhibitory activity than compounds with unsubstituted phenyl: 1.5–4 fold

## CC(C)C[C@H](NC(=O)OCc1ccccc1)C(=O)N[C@@H](CC(C)C)C(=O)N[C@@H](CC(C)C)C(=O)C(=O)Nc1ccccc1 [BSc2189]
[8]
  IC50: 254 nM

## CC(C)C[C@H](NC(=O)[C@H](Cc1ccccc1)NC(=O)[C@H](CC1CCCCC1)NC(=O)OCc1ccccc1)C(=O)C(=O)Nc1ccccc1 [Compound 31, ((2S)-3-cyclohexyl-1-(((2S)-1-((5-methyl-1,2-dioxo-1-(phenylamino)hexan-3-yl)amino)-1-oxo-3-phenylpropan-2-yl)amino)-1-oxopropan-2-yl)carbamic acid benzyl ester]
[1]; vs 28 with Ala at P3
  fold increase in potency relative to analog 28: 3 fold
[1]; vs 30 with Leu at P3
  fold reduced activity compared with 30: ~3 fold

## CC(C)C[C@H](NC(=O)OCc1ccccc1)C(=O)N[C@@H](Cc1c[nH]c2ccccc12)C(=O)N[C@@H](CC(C)C)C(=O)C(=O)Nc1cccc(S(C)(=O)=O)c1 [Compound 36, ((S)-1-(((S)-3-(1H-indol-3-yl)-1-(((S)-5-methyl-1-((3-(methylsulfonyl)phenyl)amino)-1,2-dioxohexan-3-yl)amino)-1-oxopropan-2-yl)amino)-4-methyl-1-oxopentan-2-yl)carbamic acid benzyl ester]
[1]
  fold increase in inhibitory activity than compounds with unsubstituted phenyl: 1.5–4 fold

## Cc1ccc(NC(=O)C(=O)C(CC(C)C)NC(=O)C(CC(C)C)NC(=O)C(CC(C)C)NC(=O)OCc2ccccc2)c(C)c1 (stereo not drawn) [BSc4999]
[9]
  fold more potent than BSc2189: about 2 fold

## COc1cccc(NC(=O)C(=O)[C@H](CC(C)C)NC(=O)[C@H](CC(C)C)NC(=O)[C@H](CC(C)C)NC(=O)c2ccc(-c3ccc(C(C)=O)cc3)o2)c1 [Compound 47, N-((S)-1-(((S)-1-(((S)-1-((3-methoxyphenyl)amino)-5-methyl-1,2-dioxohexan-3-yl)amino)-4-methyl-1-oxopentan-2-yl)amino)-4-methyl-1-oxopentan-2-yl)5-(4-acetylphenyl)-furan-2-carboxamide]
[4]
  IC50: 43.4 ± 1.04 nM
[5]
  IC50: 74.5 ± 3.13 nM
[6]
  IC50: 85.4 ± 6.73 nM
[2]
  IC50: 239 ± 3.28 nM
[7]
  IC50: 38.3 ± 3.04 nM
[3]
  IC50: 97.9 ± 2.79 nM
